Bioassay records: PubChem, Johns Hopkins Ion Channel Center
TRPC6 activator: mouse TRPC6 channel activation | Q61143 | AID 2550 | B-score at 10 µM | HEK293-TRPC6 membrane potential dye fluorescence; stronger effect = higher value | hit rate 0.13% among 310,000;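 active = B-score of the integrated fluorescence ratio above library mean plus 3 SD, and starting fluorescence ratio within library mean plus 5 SD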;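 note: higher score means more depolarization so channel activation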
Target sequence (Q61143 whole entry, looked up): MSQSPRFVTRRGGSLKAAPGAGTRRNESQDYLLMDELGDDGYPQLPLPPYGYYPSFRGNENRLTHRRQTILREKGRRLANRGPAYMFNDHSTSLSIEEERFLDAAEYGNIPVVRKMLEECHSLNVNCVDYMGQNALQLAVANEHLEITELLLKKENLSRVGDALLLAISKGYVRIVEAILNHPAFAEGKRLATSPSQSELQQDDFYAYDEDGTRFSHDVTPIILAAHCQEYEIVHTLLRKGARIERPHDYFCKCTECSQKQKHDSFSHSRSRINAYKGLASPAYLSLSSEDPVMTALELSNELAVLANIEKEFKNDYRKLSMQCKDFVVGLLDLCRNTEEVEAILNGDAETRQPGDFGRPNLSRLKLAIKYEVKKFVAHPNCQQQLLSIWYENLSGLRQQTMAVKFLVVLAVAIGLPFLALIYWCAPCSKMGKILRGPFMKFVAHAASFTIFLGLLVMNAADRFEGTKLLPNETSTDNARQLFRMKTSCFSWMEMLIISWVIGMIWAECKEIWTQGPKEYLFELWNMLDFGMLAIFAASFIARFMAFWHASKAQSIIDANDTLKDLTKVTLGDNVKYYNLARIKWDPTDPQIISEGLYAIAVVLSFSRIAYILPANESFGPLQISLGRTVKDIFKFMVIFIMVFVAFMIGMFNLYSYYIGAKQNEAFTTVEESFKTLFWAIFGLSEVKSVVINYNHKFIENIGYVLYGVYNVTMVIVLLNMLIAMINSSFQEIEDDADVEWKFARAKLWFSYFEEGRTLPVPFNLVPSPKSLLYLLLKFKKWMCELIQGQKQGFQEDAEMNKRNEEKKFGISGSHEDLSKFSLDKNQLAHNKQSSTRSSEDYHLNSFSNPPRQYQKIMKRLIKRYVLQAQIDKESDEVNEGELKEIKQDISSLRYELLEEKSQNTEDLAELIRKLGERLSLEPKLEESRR
TRPC6 inhibitor: blocks the mouse TRPC6 cation channel. Q61143. HEK293-TRPC6, membrane potential dye, ACh-evoked depolarization; stronger effect = lower value. B-score at 10 µM. hit rate 1.1% among 310,000. AID 2553;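 active = B-score under library mean minus 3 SD, initial fluorescence not abnormally high, positive integrated signal ratio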;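 note: B-score derived from integrated fluorescence ratio over the kinetic read; more negative B-score means stronger inhibition of depolarization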
TRPC4 PAM: TRPC4 (mouse) allosteric potentiation | HEK293 TRPC4beta/mu-opioid, DAMGO EC20, Fluo-4 Ca2+ flux; stronger effect = higher value | B-score at 10 µM | hit rate 0.42% among 310,000 | AID 2227;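 active = B-score of calcium response area above 5 SD of library B-scores, with initial fluorescence ratio within 5 SD of library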;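 note: B-score of integrated fluorescence ratio over time as area under calcium response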
TRPC4 agonist: activators of mouse TRPC4 channel. Q9QUQ5. AID 2237. HEK293 TRPC4beta/mu-opioid, Fluo4 calcium fluorescence; stronger effect = higher value. hit rate 0.49% among 310,000. B-score at 10 µM;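 active = B-score above 5 SD of library B-scores, and initial fluorescence ratio not above library mean plus 5 SD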;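 note: positive B-score marks a calcium rise read as TRPC4 activation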
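Material: TRPC4beta and mu-opioid receptor HEK293 stable cells | Incubation: 45 min room-temperature Fluo4 loading, 110 s read | Detection: Kinetic Fluo4 calcium fluorescence | Measure: Integrated baseline-normalised fluorescence ratio, converted to per-well B score | Benchmarks: Low control buffer alone, high control maximal DAMGO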
TRPC4 inh: TRPC4 (mouse) channel inhibition | Q9QUQ5 | HEK293 TRPC4beta/mu-opioid, DAMGO-evoked Fluo4 calcium flux; stronger effect = lower value | B-score at 10 µM | hit rate 0.39% among 300,000;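 active = B-score over 3 SD under the library average, no early fluorescence shift, positive overall ratio signal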
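Assay system: Stable TRPC4beta/mu-opioid receptor HEK293 cells | Reagent: DAMGO in two steps, submaximal then maximal | Compound dosing: Single concentration per test compound | Signal: Fluo4 Ca2+ flux fluorescence | Evaluation: Per-well B score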
* marks the source's active call; other numbers are inactive results; i = inactive. Compounds with a hit are over-represented: about 2.3% of the library has one in this group of screens.

SMILES	TRPC6 activator	TRPC6 inhibitor	TRPC4 PAM	TRPC4 agonist	TRPC4 inh
Cc1ccc(C)c(N2CC(O)(c3cccs3)[N+]3=C2CCCC3)c1 (stereo not given)	i	i	i	i	i
CC(C)(C)c1ccccc1OCC(=O)NCCCn1ccnc1	i	i	i	55*	i
COc1cccc(C(=O)Nc2cc(-c3cn4cccnc4n3)ccc2C)c1	i	i	i	i	i
CCOc1ccc(OCCC(=O)OCC(=O)Nc2cc(OCC)c(N3CCOCC3)cc2OCC)cc1	i	i	i	i	i
c1cnc(N2CCN(c3cnccn3)CC2)nc1	i	i	28*	i	i
Cn1cc(C(=O)N/N=C/C2=C(N3CCOCC3)C(=C\c3ccccc3)/CC2)ccc1=O	i	i	i	i	i
CCOP(=O)(c1ccccc1)c1nc(-c2ccccc2Cl)oc1N1CCCCC1 (stereo not given)	i	i	17*	i	i
Cc1ccc(C)c(-n2cc(CN3CCCN(C=O)CC3)c(-c3ccccc3)n2)c1	i	i	i	72*	i
Cc1ccccc1N(CC(=O)Nc1ccc(S(=O)(=O)N2CCOCC2)cc1)S(C)(=O)=O	i	i	i	i	i
O=C(O)c1nc(-c2ccccc2)n(-c2cccc(C(F)(F)F)c2)n1	i	i	i	i	i
COc1cccc(OCc2cc(C(=O)NCCN3CCCCC3CO)no2)c1 (stereo not given)	i	i	i	i	i
O=C(NC1CCOC1)c1ccc(OC2CCN(CCc3ccccc3)CC2)cc1 (stereo not given)	i	i	i	i	i
O=[N+]([O-])c1ccc(Cl)c(NC(=S)N2CCCC2)c1	i	i	i	i	i
COc1ccc(C2CC2/C(=N/O)c2ccccc2)cc1 (stereo not given)	i	i	i	i	-8*
CCn1c(N2CCN(C(=S)NCC(C)C)CC2)nc2ccccc21	i	i	i	105*	i
Cc1c(N(C)S(=O)(=O)c2cccc(C(=O)NCC3CCCO3)c2)c(=O)n(-c2ccccc2)n1C (stereo not given)	i	i	i	i	i
CC(=O)Nc1ccc(S(=O)(=O)Nc2nc3ccc(C)cc3s2)cc1	i	i	i	i	-5*
CC(C)CN1CCN(Cc2cn(C)c3ccccc23)CC1CCO (stereo not given)	i	i	i	i	i
CC1CC(C)CN(CCCNC(=O)c2ccc3c(SCC(=O)O)c4c(nc3c2)CCC4)C1 (stereo not given)	i	i	i	76*	i
COc1cc(Cl)c(C)cc1NC(=O)COC(=O)CCc1nc2ccccc2c(=O)[nH]1	i	i	i	i	i
CCOC(=O)N1CCC(NC(=O)CS(=O)Cc2nc(-c3ccccc3C)oc2C)CC1 (stereo not given)	i	i	13*	i	i
S=c1[nH]nc(-c2ccncc2)n1/N=C/C(Cl)=C\c1ccccc1	i	i	12*	i	i
CC(=C1C(=O)c2ccccc2C1=O)N1CCN(Cc2ccccc2)CC1	i	i	i	i	i
O=S(=O)(c1cc(Cl)c(Cl)cc1Cl)N1CCN2CCCC2C1 (stereo not given)	i	i	i	67*	i
Cc1ccsc1/C=C(\C#N)C(=O)Nc1c(C)n(C)n(-c2ccccc2)c1=O	i	i	11*	i	i
SMILES	TRPC6 activator	TRPC6 inhibitor	TRPC4 PAM	TRPC4 agonist	TRPC4 inh
O=C(NCC(c1cccs1)N1CCOCC1)c1ccc(Cl)c([N+](=O)[O-])c1 (stereo not given)	i	i	i	90*	i
CCCCCCCNC(=O)COc1ccc2c(c1)C(=O)CC(C)(C)O2	i	i	i	i	-5*
COC(=O)c1cccc(N/C=C(\[N+](=O)[O-])S(=O)(=O)c2ccccc2)c1	i	i	i	i	i
CN(C)c1ccc(/C=C/C(=O)c2cccc(Br)c2)cc1	i	i	18*	99*	i
CCCN(CCO)CCCc1ccccc1	i	i	11*	i	i
CC(=O)N1N=C(c2ccc(Br)cc2)OC1(C)CC(=O)Nc1ccccc1 (stereo not given)	i	i	15*	i	i
Cc1cccc(Cl)c1NC(=S)NCCc1ccccn1	i	i	i	i	i
